One molecule from ChEMBL document CHEMBL1157912, “Impact of nature and length of linker incorporated in agonists on toll-like receptor 9-mediated immune responses” (J Med Chem, 2010) can be followed below.

Assay [1] addresses T1, Toll-like receptor 9 (Mus musculus) (UniProt Q9EQU3).
T1 sequence (whole entry): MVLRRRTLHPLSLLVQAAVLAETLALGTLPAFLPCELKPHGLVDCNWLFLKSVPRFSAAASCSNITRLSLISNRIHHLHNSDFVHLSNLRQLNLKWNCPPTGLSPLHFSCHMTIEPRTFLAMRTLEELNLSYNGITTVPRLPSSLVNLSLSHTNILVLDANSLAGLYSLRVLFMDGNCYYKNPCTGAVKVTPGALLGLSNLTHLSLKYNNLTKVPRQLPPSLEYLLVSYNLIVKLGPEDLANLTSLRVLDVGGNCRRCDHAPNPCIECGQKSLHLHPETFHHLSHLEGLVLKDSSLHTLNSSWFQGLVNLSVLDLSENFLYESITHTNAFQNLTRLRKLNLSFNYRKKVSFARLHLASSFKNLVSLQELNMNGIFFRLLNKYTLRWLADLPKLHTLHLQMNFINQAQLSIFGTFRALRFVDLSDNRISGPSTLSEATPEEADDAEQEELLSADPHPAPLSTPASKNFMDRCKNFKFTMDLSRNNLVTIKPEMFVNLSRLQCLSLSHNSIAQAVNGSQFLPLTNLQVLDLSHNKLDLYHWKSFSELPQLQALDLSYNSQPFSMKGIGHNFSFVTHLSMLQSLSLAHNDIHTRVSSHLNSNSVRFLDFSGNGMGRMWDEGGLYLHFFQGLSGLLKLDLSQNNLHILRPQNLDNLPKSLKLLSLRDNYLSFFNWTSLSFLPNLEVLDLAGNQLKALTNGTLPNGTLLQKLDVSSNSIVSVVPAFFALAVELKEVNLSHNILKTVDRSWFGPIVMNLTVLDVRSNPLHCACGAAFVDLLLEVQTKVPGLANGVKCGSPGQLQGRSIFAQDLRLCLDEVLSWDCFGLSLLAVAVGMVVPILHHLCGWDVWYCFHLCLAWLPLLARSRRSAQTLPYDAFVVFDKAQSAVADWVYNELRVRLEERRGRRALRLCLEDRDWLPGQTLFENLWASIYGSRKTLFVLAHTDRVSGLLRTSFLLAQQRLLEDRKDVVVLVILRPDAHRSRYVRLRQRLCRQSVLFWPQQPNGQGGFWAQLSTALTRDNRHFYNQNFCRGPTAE
Nature of the assay: Activation of mouse TLR9 expressed in HEK293 cells assessed as induction of NF-kappaB activity after 18 hrs by SEAP assay. The class given is cell-based. The essentials: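 HEK293 cells stably expressing mouse TLR9 were grown in DMEM with 10% heat-inactivated FBS. At 80% confluence they were transiently transfected with a SEAP reporter plasmid (100 ng/well, lipofectamine) for 6 h. Medium was then replaced and agonists were added for 18 h. Supernatant SEAP was read with QuantiBlue substrate at 620-645 nm. Results are expressed as fold NF-κB activity over PBS control.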

Assay [2] concerns the target T2, Toll-like receptor 9 (Homo sapiens) (UniProt Q9NR96).
T2 sequence (whole entry): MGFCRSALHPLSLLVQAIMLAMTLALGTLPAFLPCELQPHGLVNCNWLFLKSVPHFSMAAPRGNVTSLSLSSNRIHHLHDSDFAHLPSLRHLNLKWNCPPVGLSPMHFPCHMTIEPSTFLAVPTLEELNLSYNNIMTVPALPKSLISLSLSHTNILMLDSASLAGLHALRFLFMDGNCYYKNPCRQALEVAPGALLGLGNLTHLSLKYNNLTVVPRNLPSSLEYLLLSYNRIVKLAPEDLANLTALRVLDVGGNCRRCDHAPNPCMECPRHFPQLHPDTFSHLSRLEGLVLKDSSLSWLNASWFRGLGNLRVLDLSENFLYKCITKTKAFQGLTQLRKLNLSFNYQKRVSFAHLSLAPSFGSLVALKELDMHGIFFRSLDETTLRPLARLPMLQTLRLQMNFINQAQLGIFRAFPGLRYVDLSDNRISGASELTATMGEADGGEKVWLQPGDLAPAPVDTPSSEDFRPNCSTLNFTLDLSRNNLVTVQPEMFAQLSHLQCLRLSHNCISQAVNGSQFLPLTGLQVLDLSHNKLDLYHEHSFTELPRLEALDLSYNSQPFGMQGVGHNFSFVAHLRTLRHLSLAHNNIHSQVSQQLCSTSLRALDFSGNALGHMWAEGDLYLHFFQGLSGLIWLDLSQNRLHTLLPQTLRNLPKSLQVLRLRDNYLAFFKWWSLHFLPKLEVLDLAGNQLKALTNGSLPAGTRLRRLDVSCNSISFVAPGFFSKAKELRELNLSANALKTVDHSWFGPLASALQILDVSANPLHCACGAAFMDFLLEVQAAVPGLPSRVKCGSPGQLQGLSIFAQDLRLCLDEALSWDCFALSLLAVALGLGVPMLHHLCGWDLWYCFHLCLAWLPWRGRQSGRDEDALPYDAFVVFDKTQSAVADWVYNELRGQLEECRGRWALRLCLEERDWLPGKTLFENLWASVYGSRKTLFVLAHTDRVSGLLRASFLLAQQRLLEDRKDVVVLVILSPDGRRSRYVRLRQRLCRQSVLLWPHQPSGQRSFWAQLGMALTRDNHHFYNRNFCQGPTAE
Nature of the assay: Induction of TLR9-mediated immune stimulation in human PBMC assessed as IL1Ralpha production at 2 ug/ml after 24 hrs by luminex multiplex assay (RVb = 0.12 +/- 0.03 ng/ml).

Assay [3] concerns the target T2, Toll-like receptor 9 (Homo sapiens). Briefly: Induction of TLR9-mediated immune stimulation in human PBMC assessed as IL2R production at 10 ug/ml after 24 hrs by luminex multiplex assay (RVb = 0.02 +/- 0.01 ng/ml).
Assay [4] shares this target. Briefly: Induction of TLR9-mediated immune stimulation in human PBMC assessed as IL12 production at 2 ug/ml after 24 hrs by luminex multiplex assay (RVb = 0.00 ng/ml).
Assay [5] shares this target. Nature of the assay: Induction of TLR9-mediated immune stimulation in human PBMC assessed as MIP1alpha production at 2 ug/ml after 24 hrs by luminex multiplex assay (RVb = 0.01 ng/ml).
The target is the same in assay [6]. Briefly: Induction of TLR9-mediated immune stimulation in human PBMC assessed as MIP1beta production at 2 ug/ml after 24 hrs by luminex multiplex assay (RVb = 0.03 +/- 0.02 ng/ml).
Assay [7] shares this target. Nature of the assay: Induction of TLR9-mediated immune stimulation in human PBMC assessed as MIP1beta production at 10 ug/ml after 24 hrs by luminex multiplex assay (RVb = 0.03 +/- 0.02 ng/ml).
Assay [8] shares this target. Briefly: Induction of TLR9-mediated immune stimulation in human PBMC assessed as IP10 production at 2 ug/ml after 24 hrs by luminex multiplex assay (RVb = 0.00 ng/ml).
The target is the same in assay [9]. Nature of the assay: Induction of TLR9-mediated immune stimulation in human PBMC assessed as RANTES production at 2 ug/ml after 24 hrs by luminex multiplex assay (RVb = 0.05 +/- 0.04 ng/ml).
The target is the same in assay [10]. Briefly: Induction of TLR9-mediated immune stimulation in human PBMC assessed as RANTES production at 10 ug/ml after 24 hrs by luminex multiplex assay (RVb = 0.05 +/- 0.04 ng/ml).

For `Cc1cn([C@H]2C[C@H](OCC[C@H](O)COP(=O)(S)O[C@H]3C[C@H](n4cc(C)c(=O)[nH]c4=O)O[C@@H]3COP(=O)(S)O[C@H]3[C@@H](O)[C@H](n4ccc(N)nc4=O)O[C@@H]3COP(=O)(S)O[C@H]3C[C@H](n4cc(C)c(=O)[nH]c4=O)O[C@@H]3COP(=O)(S)O[C@H]3C[C@H](n4cc(C)c(=O)[nH]c4=O)O[C@@H]3COP(=O)(S)O[C@H]3C[C@H](n4ccc5c(=O)[nH]c(N)nc54)O[C@@H]3COP(=O)(S)O[C@H]3[C@@H](O)[C@H](n4ccc(N)nc4=O)O[C@@H]3COP(=O)(S)O[C@H]3C[C@H](n4cc(C)c(=O)[nH]c4=O)O[C@@H]3COP(=O)(S)O[C@H]3[C@@H](O)[C@H](n4cnc5c(=O)[nH]c(N)nc54)O[C@@H]3COP(=O)(S)O[C@H]3C[C@H](n4cc(C)c(=O)[nH]c4=O)O[C@@H]3COP(=O)(S)O[C@H]3[C@@H](O)[C@H](n4ccc(N)nc4=O)O[C@@H]3COP(=O)(S)O[C@H]3C[C@H](n4cc(C)c(=O)[nH]c4=O)O[C@@H]3CO)[C@@H](COP(=O)(S)O[C@H]3[C@@H](O)[C@H](n4ccc(N)nc4=O)O[C@@H]3COP(=O)(S)O[C@H]3C[C@H](n4cc(C)c(=O)[nH]c4=O)O[C@@H]3COP(=O)(S)O[C@H]3C[C@H](n4cc(C)c(=O)[nH]c4=O)O[C@@H]3COP(=O)(S)O[C@H]3C[C@H](n4ccc5c(=O)[nH]c(N)nc54)O[C@@H]3COP(=O)(S)O[C@H]3[C@@H](O)[C@H](n4ccc(N)nc4=O)O[C@@H]3COP(=O)(S)O[C@H]3C[C@H](n4cc(C)c(=O)[nH]c4=O)O[C@@H]3COP(=O)(S)O[C@H]3[C@@H](O)[C@H](n4cnc5c(=O)[nH]c(N)nc54)O[C@@H]3COP(=O)(S)O[C@H]3C[C@H](n4cc(C)c(=O)[nH]c4=O)O[C@@H]3COP(=O)(S)O[C@H]3[C@@H](O)[C@H](n4ccc(N)nc4=O)O[C@@H]3COP(=O)(S)O[C@H]3C[C@H](n4cc(C)c(=O)[nH]c4=O)O[C@@H]3CO)O2)c(=O)[nH]c1=O` (stereo not given in full), the Activity result in assay [1] is “Dose-dependent effect”; in [2], 16.4 ng/mL; in assay [3] it was 0.12 ng/mL; in [4] it was 0.16 ng/mL; in assay [5] it was 0.16 ng/mL; in assay [6], 0.81 ng/mL. In addition, the Activity stood at 1.76 ng/mL in assay [7], 0.79 ng/mL in [8], 0.69 ng/mL in assay [9] and 0.98 ng/mL in assay [10].
